A selection: hits, their analogues and other compounds. The true share with any hit is near 2.3%.
Dynein cargo inh = inhibitors of GR-EGFP nuclear translocation, primary screen, dynein cargo transport inhibitor project, imaging, high-content, 3617.4 mouse cells. test concentration mostly 20 µM; stimulated with dexamethasone, 1 µM; active compounds read low. 220,000 compounds, 0.47% hits. z-score, hits read low;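 active = plate z-score of nuclear minus cytoplasmic receptor signal below a set negative limit, without overly bright fluorescence or cell loss, cut at about -3.5 in these data, passing the limit was not always enough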;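 note: z-score of nuclear minus cytoplasmic ring GR-EGFP intensity difference per well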
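Also added – dexamethasone, 1.0 µM final · Buffer or medium – tet-free, stripped-serum medium · Schedule – induction 48 h, compound 1 h, agonist 30 min · Detection – formaldehyde fixation, Hoechst nuclear stain, 10x automated fluorescence imaging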
Autophagy HCS = autophagy modulators in MEF cells, primary screen, imaging, high-content, MEF GFP-LC3 | MEF GFP-LC3 puncta imaging; test concentration mostly 10 µM | calls only at 10 µM (by protocol) | 190,000 compounds, 0.98% hits;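 active = percentage of spot-positive cells more than 3 SD above its plate mean, without a fluorescence outlier flag or 80% toxicity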;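 note: spot-positive cell cutoff set from DMSO-treated cells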
MT stabilize HCS = microtubule stabilizers in HeLa cells, primary screen, imaging, high-content imaging; HeLa tubulin immunostaining HCS, 24 h; share of cells brighter than vehicle mean+2SD; % tubulin-high responders, % at 10 µM; 200,000 compounds, 0.83% hits; AID 2205, 2009;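 active = plate Z-score above 3 for both tubulin-high and condensed-nucleus cell shares, with cell loss under 80%, at 10 µM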;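 note: anti alpha tubulin signal scored within the nucleus-defined area of each cell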
b-catenin transl = modulators of beta-catenin nuclear translocation, primary screen, imaging, HeLa cells, immunofluorescence, high-content; nuclear translocation activity, % at 5 µM; 190,000 compounds, 0.3% hits; AID 1665, 2009;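 active = nuclear translocation activity above 50% at 5 µM, with a well cell count of 50 or more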;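 note: per-cell ratio of nuclear to cytoplasmic median beta-catenin stain intensity; plate controls were DMSO negative control for no effect and GSK-3 inhibitor IX positive control for full effect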
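Test system: HeLa cells, endogenous beta-catenin; Compound: single 5 µM dose plus 0.02–20 µM confirmation series; Times: compound exposure 24 h at 37°C; Signal: fluorescence imaging of beta-catenin antibody stain plus DAPI; Read-out: % activation, nuclear-to-cytoplasmic median beta-catenin signal ratio per cell.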
Insulin prom up = insulin promoter activators in MIN6 cells, imaging, high-content screening, mouse beta cells | MIN6 insulin promoter-GFP reporter; active compounds read high | 190,000 compounds, 0.3% hits | z-score at 5 µM | AID 1625, 2009;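 active = z-score above 3 at 5 µM with at least 500 cells counted in the well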
The depositor's hits bear a star; i = inactive; . = no result shown; + = active, no number.

SMILES | Dynein cargo inh | Autophagy HCS | MT stabilize HCS | b-catenin transl | Insulin prom up
CC1=C(C(=O)NCc2ccccc2)C(c2cccs2)NC(=S)N1 (centres undefined) | 0.63 | i | 1 | 3 | -0.2
C=CCN1C(=O)/C(=C/c2ccc(N(C)C)cc2)S/C1=N\c1nnc(CC)s1 | -3.3 | + | 3 | 4 | .
O=C(CCCSc1nnc(Nc2ccccc2F)s1)N1CCOCC1 | 2 | i | 4 | -4 | 0.51
CC(C)c1ccc2c(c1)C1(NN=C(c3ccccc3)S1)C(=O)N2 (centres undefined) | -2 | + | 1 | 0 | .
CO/N=C/C(=N\Nc1ccc(OC)cc1)C(=O)c1ccc(F)cc1 | -0.043 | i | 2 | 4 | 0.69
Cn1c(=O)[nH]c(=O)c2c1nc(Br)n2CC(O)COc1ccc(Cl)cc1 (centres undefined) | -0.26 | i | 3 | -2 | 0.29
CCOC(=O)CS(=O)(=O)c1ccc(O)cc1 | -0.56 | i | 3 | -5 | 0.54
Cc1ccc(N(CCC(=O)NC(C)(C)C)S(=O)(=O)c2ccc(C)cc2)cc1 | 0.33 | + | 2 | 0 | -0.19
CC(C)CN1CCNC(=O)C1CC(=O)NCc1cnn(-c2cccc(F)c2)c1 (centres undefined) | -1.2 | i | 2 | -1 | -0.14
Nc1cc2c(cc1C(=O)c1cccc(Br)c1)OCCO2 | -0.33 | i | 16* | 0 | -0.28
O=[N+]([O-])c1ccc(CSc2nnc(Cc3ccccc3)n2-c2ccc(F)cc2)cc1 | -0.28 | + | 1 | 0 | -0.24
O=[N+]([O-])c1cc(-c2ncccn2)c([N+](=O)[O-])s1 | -3.9* | i | 3 | 0 | -0.8
COc1cc(N=c2ssnc2Cl)c(OC)cc1Cl | -2.9 | i | 4 | -5 | -0.44
CC1(c2ccccc2)NC(=O)N(N)C1=O (centres undefined) | -0.14 | i | 3 | 1 | -0.07
CC(C)N(Cc1nc(-c2ccccc2)no1)C(=O)C(C)(C)C | -0.97 | + | 4 | 0 | -1.2
Cc1cc(C)n(-c2nc3sc4c(c3c(=O)[nH]2)CCCC4)n1 | 0.43 | + | 2 | 3 | .
Cc1c(NC(=O)c2cc3c(s2)-c2ccccc2OC3)cccc1[N+](=O)[O-] | -0.79 | + | 4 | -1 | 0.21
Nc1nn(-c2ccccc2)c(N)c1N=Nc1ccccc1 | 1.5 | i | 22* | 89* | -0.13
COc1cccc(C(=O)Nc2cnn(C(C)C)c2)c1 | 0.41 | i | 6 | 2 | -0.59
COc1ccc(S(=O)(=O)Nc2ccccc2C)cc1 | 0.61 | i | 35 | -7 | .
Fc1cccc(-c2cc3nc4c(c(N5CCC6(CC5)OCCO6)n3n2)CCCC4)c1 | 0.64 | + | 2 | 2 | -0.81
CCCCNS(=O)(=O)/C=C/c1ccccc1 | 1.2 | + | 2 | 3 | -0.12
CC(=O)Nc1ncc(Cc2cc(Cl)ccc2Cl)s1 | 0.8 | + | 3 | 1 | -0.13
CCOc1ccccc1C(=O)N[C@H](C(=O)Nc1ccc(OC)c(S(=O)(=O)N2CCOCC2)c1)C(C)C | 0.068 | i | 4 | -1 | -0.33
CC(C)NC(=O)CSc1nc(N)c(-c2ccccc2)c(=O)[nH]1 | 0.019 | i | 4 | 0 | .
SMILES | Dynein cargo inh | Autophagy HCS | MT stabilize HCS | b-catenin transl | Insulin prom up
COC(=O)c1ccc(Oc2cc(C)nc(-n3nc(C)cc3C)n2)cc1 | 0.58 | i | 20* | . | .
CCOC(=O)C1C(c2cccs2)NC(=O)NC1(O)C(F)(F)F (centres undefined) | -0.16 | i | 2 | -1 | .
C=C(C)COc1ccc(-c2[nH]ncc2-c2ccc(Br)cc2)c(O)c1 | -0.58 | i | 19* | 39 | 0.7
O=c1c(/C=N/Nc2ccccc2)c(Sc2nnnn2-c2ccccc2)nc2ccccn12 | -2.2 | + | 3 | -1 | .
CCOC(=O)N1CCC(NC(=O)c2cc(C(=O)Nc3ccc(S(=O)(=O)N4CCCCC4)cc3)ccc2CO)CC1 | 0.82 | i | 3 | -1 | 0.39
COc1cccc(-c2cc(=O)c3cc(NC(=O)c4ccc(Cl)cc4)ccc3[nH]2)c1 | 0.3 | i | 26* | 0 | 1.3
COC(=O)c1[nH]c2c(c1C)C(=O)CC(c1cccs1)C2 (centres undefined) | 2.1 | + | 16* | 39 | -2.1
CSc1ccccc1NC(=O)c1cc2ncc(Br)cn2n1 | -1.1 | i | 2 | 0 | -0.54
Cc1cc(-c2ccccc2)n(-c2cc(N/N=C/c3ccccc3O)ncn2)n1 | -0.26 | i | 11 | 128* | -1.3
CCOC(=O)N1CCN(C(=O)NC2CCCCC2)CC1 | 0.9 | i | 3 | -1 | 3.7*
CN(C(=O)Nc1ccc(Cl)cc1Cl)C1CCCC1 | 0.21 | i | 2 | -2 | 0.81
COc1cc(S(=O)(=O)Nc2cc(C)cc(C)c2)ccc1F | -0.52 | i | 12* | . | 0.6
COC(=O)CN1C(=O)C(O)(CC(=O)c2ccc(C)o2)c2ccccc21 (centres undefined) | -0.87 | i | 3 | 0 | 0.55
COc1cc(SC)ccc1C(=O)N1CCN(c2ccccc2OC)CC1 | 0.33 | i | 23* | 50* | -0.4
Brc1ccc(C2=CC(c3cccs3)n3ncnc3N2)cc1 (centres undefined) | -0.72 | i | 3 | 1 | -0.33
COC(=O)c1ccc2c(=O)n(CC3CCCO3)c(SCC(=O)Nc3ccccc3OC)nc2c1 (centres undefined) | 0.3 | + | 6 | 0 | -0.62
CCOC(=O)C1=C(c2ccccc2)O/C(=C(\C(=O)OC)C(F)(F)F)S1 | -0.052 | i | 2 | 5 | .
CC(C)OC(=O)c1c2c(n3ccccc13)C(=O)c1ccccc1C2=O | -0.79 | i | 2 | 0 | 12*
COCCCNC(=S)NNC(=O)c1csc(C)n1 | -0.8 | . | . | 1 | -0.07
O=C(N/N=C\c1ccc(Cl)cc1)C1=NOC2COC3(CCN(c4ccc([N+](=O)[O-])cc4)CC3)OCC12 (centres undefined) | 1.1 | . | . | -1 | 0.29
COc1cc(S(=O)(=O)Nc2cccnc2)ccc1F | -0.066 | i | 5 | 20 | -0.2
COc1ccccc1/C=C/C1(C(=O)NC2CCCC2)CC(=O)N1c1ccc(F)cc1 (centres undefined) | -0.28 | i | 20* | 0 | .
Cc1nnc2nc(-c3ccccc3)nc(-c3ccccc3)n12 | 0.94 | . | . | 0 | -0.15
CC(C)NC(=O)NS(=O)(=O)c1cnccc1N1CCCCC1 | -0.34 | i | 4 | 0 | .
Nc1ccccc1-c1nnn(CC(=O)N2CCCc3ccccc32)n1 | -0.54 | + | 3 | -2 | .
COc1ccc(C(=O)c2cc([N+](=O)[O-])ccc2N2CCN(C)CC2)cc1 | 2 | + | 14* | 74* | 0.64
CCc1ccc2c(c1)cc(CN(C(=S)Nc1ccc(Cl)cc1)C1CC1)c1nnnn12 | . | + | 1 | -1 | 0.54
C/C(=N\NC(=O)CC1(C)OCCO1)c1cccs1 | -0.87 | + | 2 | -3 | 0.36
CCN(CC)CCCNc1nc(C)cc(COC)c1C#N | -0.14 | i | 3 | -2 | 0.68

Screening results: PubChem, several laboratories
